# T cruzi growth-1: blocks T. cruzi growth in NIH3T3 culture; T. cruzi beta-gal in NIH3T3, GalScreen luminescence, 90 h; 5.9% of 77,000 active; AID 624255; inhibition, % at 8.34 µM;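 active = mean inhibition above about 93%, with at least 55% of replicates each passing it, limit read from the data, passing the limit was not always enough; inconclusive = only one of those two conditions holds; inactive = neither condition holds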
# IDH1 mut inh: blocks human IDH1 R132H reductase activity; diaphorase/resazurin fluorescence, 60 min; inhibition, % at 10 µM; 0.18% of 70,000 active; in the data active = inhibition above about 34%; inconclusive = no clear call, values can overlap the other calls; inactive = below about 11%;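 also: 0% = DMSO and 100% = no enzyme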
# Target sequence (O75874 whole entry R132H): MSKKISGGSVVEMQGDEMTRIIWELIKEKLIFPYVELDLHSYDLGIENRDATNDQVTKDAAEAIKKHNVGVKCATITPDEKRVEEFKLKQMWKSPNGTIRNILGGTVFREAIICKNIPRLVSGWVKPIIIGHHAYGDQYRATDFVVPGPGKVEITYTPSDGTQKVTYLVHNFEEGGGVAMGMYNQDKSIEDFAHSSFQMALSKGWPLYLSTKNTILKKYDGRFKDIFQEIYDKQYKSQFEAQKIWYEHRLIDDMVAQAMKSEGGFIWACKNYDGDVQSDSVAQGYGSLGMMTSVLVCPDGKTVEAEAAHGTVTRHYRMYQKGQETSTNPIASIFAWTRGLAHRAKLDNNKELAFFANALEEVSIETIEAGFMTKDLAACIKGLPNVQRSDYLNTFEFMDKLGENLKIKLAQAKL
# GASC1 inh: KDM4C (human) demethylase inhibition | Q9H3R0 | GST-KDM4C 2-372, H3K9me3 peptide, LANCE TR-FRET | inhibition, % at 12.5 µM | 0.15% of 96,000 active | AID 720574;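 active = mean replicate inhibition above about 25%, with at least 55% of replicates also reaching it, limit read from the data, passing the limit was not always enough; inconclusive = only one of those two conditions met; inactive = neither condition met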
#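 Test system: N-terminal GST-fused human GASC-1 (KDM4C) fragment, residues 2-372; quantity: GASC-1 enzyme at 10 nM final in reaction; dosing: single dose; schedule: 30 min demethylation and 1 h detection at room temperature; signal: LANCE TR-FRET, excitation 340 nm, emissions 618 and 671 nm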
# Pf Dd2 inh: inhibitors of Plasmodium falciparum Dd2 growth; P. falciparum Dd2 growth, SYBR Green, 72 h; stronger effect = lower value; activity change, % at 10 µM; 2.3% of 94,000 active; AID 1159554; in the data active = activity change below about -80%; inconclusive = no clear call, values can overlap the other calls
# T cruzi growth-2: Trypanosoma cruzi proliferation inhibition; shares compounds with T cruzi growth-1; T. cruzi beta-gal in NIH3T3, GalScreen luminescence, 90 h; inhibition, % at 8.35 µM; 72% of 5,600 active; AID 651739;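 active = mean replicate inhibition above about 95% and at least 55% of replicates individually reaching it, limit read from the data; inconclusive = only one of the two criteria is met; inactive = neither criterion is met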
# T cruzi growth-3: blocks T. cruzi growth in NIH3T3 host cells; inhibition, % at 2.09 µM; T. cruzi beta-gal in NIH3T3, GalScreen luminescence, 90 h; shares compounds with T cruzi growth-1; 21% of 5,600 active;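 active = mean inhibition above about 95%, with at least 55% of replicates also reaching it, limit read from the data; inconclusive = meets just one of the two conditions; inactive = meets neither condition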;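 also: plate controls were neutral control median for no effect and positive control median for full effect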
# 3T3 cytotox: kills mouse NIH/3T3 fibroblasts. shares compounds with T cruzi growth-1. NIH/3T3 viability, CellTiter-Glo ATP luminescence, 90 h. cytotoxicity (signal decrease), % at 8.35 µM. 14% of 5,600 active. AID 651742;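 active = mean signal decrease across replicates above about 35% based on untreated-well scatter, with enough replicates individually passing, limit read from the data; inconclusive = no rule stated though some were filed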;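 also: 0% = median of neutral control wells and 100% = median of positive control wells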
# 3T3 cytotox 2: cytotoxicity in mouse NIH/3T3 fibroblasts; NIH/3T3 viability, CellTiter-Glo ATP luminescence, 90 h; shares compounds with T cruzi growth-1; 56% of 5,600 active; inhibition, % at 24.9 µM;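 active = mean loss of cell viability signal at or above a set limit, and enough replicates individually reaching it; inconclusive = meets only the mean limit or only the replicate share; inactive = meets neither condition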;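 also: 0% = median of neutral control wells and 100% = median of positive control wells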
# The depositor's hits bear a star; ? = inconclusive; · = not tested or not shown; + = active, no number. Compounds with a hit are over-represented: about 5.8% of the library has one in this group of screens.
SMILES,T cruzi growth-1,IDH1 mut inh,GASC1 inh,Pf Dd2 inh,T cruzi growth-2,T cruzi growth-3,3T3 cytotox,3T3 cytotox 2
CCCN(C)C[C@H]1OCCCC[C@@H](C)Oc2ccc(NC(=O)Cc3ccccc3)cc2C(=O)N([C@@H](C)CO)C[C@H]1C,23,-2,-1,-86*,·,·,·,·
COc1ccc(S(=O)(=O)Nc2ccc3c(c2)C(=O)N([C@H](C)CO)C[C@@H](C)[C@@H](CN(C)S(=O)(=O)c2ccc(F)cc2)OCCCC[C@H](C)O3)cc1,95*,·,0,-57,108*,33,-7,5
Cc1ccccc1S(=O)(=O)N(C)C[C@H]1OCc2ccccc2-c2c(n(C)c3ccccc23)C(=O)N([C@@H](C)CO)C[C@@H]1C,?,·,-5,-85*,101*,84,10,?
O=C(C[C@@H]1CC[C@H]2[C@@H](COC[C@@H](O)CN2C(=O)Nc2ccc(Cl)c(Cl)c2)O1)NCc1ccc(Cl)c(Cl)c1,86,·,0,-3,·,·,·,·
Cc1ccc(N(Cc2ccc(C(=O)Nc3cc([N+](=O)[O-])ccc3C)cc2)S(C)(=O)=O)cc1C,·,0,·,·,·,·,·,·
CCCNC(=O)N(C)C[C@@H]1Oc2cc(-c3ccncc3)ccc2S(=O)(=O)N([C@H](C)CO)C[C@@H]1C,38,1,3,-16,·,·,·,·
COc1cccc(S(=O)(=O)N(C)C[C@@H]2Oc3cc(C#CCC(C)C)ccc3S(=O)(=O)N([C@H](C)CO)C[C@H]2C)c1,61,0,4,?,·,·,·,·
C[C@H]1CN([C@@H](C)CO)C(=O)c2cc(C#Cc3cccc(F)c3)cnc2O[C@@H]1CN(C)C(=O)C1CCCCC1,114*,·,-4,-89*,113*,66,5,76*
C[C@H]1CN([C@@H](C)CO)S(=O)(=O)c2ccc(C#Cc3ccccc3F)cc2O[C@@H]1CN(C)C(=O)Cc1ccncc1,·,0,-2,-51,·,·,·,·
CCCNC(=O)[C@@H]1[C@@H](CO)[C@@H]2Cn3c(ccc(-c4cccc(OC)c4)c3=O)[C@H]1N2CCC,100*,·,0,5,52,11,7,14
CN(C)CC#Cc1ccc([C@H]2[C@H](CO)N3CCCCN(C(=O)Nc4cc(F)ccc4F)C[C@@H]23)cc1,105*,·,5,-55,99*,43,24,58*
CCC(=O)N1CCCCN2[C@@H](CO)[C@@H](c3ccc(C#Cc4ccccc4)cc3)[C@@H]2C1,106*,·,-1,-8,104*,82,24,104*
CC=Cc1ccc2n(c1=O)C[C@H]1[C@H](CO)[C@@H](C(=O)NCCCN(C)C)[C@@H]2N1C(=O)c1ccccc1F (mixture of isomers),+,·,5,·,?,-5,9,-3
Cc1ccc(C)c(OCC(=O)Nc2cccc(-c3nnc(-c4ccco4)o3)c2)c1,·,0,·,·,·,·,·,·
COc1cccc(C#Cc2ccc3c(c2)O[C@@H](CN(C)S(=O)(=O)c2ccccc2F)[C@@H](C)CN([C@H](C)CO)S3(=O)=O)c1,101*,1,1,-41,106*,61,19,?
Cc1ccc(C)c(Cn2c(CCCO)nc3ccccc32)c1,·,0,·,·,·,·,·,·
C[C@H]1CN([C@@H](C)CO)S(=O)(=O)c2ccc(C#Cc3ccc(F)cc3)cc2O[C@@H]1CN(C)C(=O)c1ccccn1,?,·,-1,-66,102*,29,1,52*
Cc1c(Br)c([N+](=O)[O-])nn1CC(=O)Nc1cccc(C(F)(F)F)c1,·,0,·,·,·,·,·,·
COc1ccc2c(c1)c(=O)oc1cc(OCC(=O)Nc3cc(C)cc(C)c3)ccc12,·,0,·,·,·,·,·,·
COc1ccc(S(=O)(=O)Nc2ccc3c(c2)C(=O)N([C@H](C)CO)C[C@H](C)[C@@H](CN(C)C(=O)NC2CCCCC2)OCCCC[C@H](C)O3)cc1,67,·,0,-27,·,·,·,·
Cn1c(SCC(=O)c2ccc([N+](=O)[O-])cc2)nnc1-c1cc2ccccc2cc1O,·,0,·,·,·,·,·,·
O=C(NCc1ccc(F)cc1)[C@@H]1[C@@H](CO)[C@@H]2Cn3c(cccc3=O)[C@@H]2N1CCC(F)(F)F,143*,·,1,·,-1,-5,0,1
COc1cccc(NC(=O)N(C)C[C@@H]2Oc3cc(C#Cc4ccc(F)cc4)ccc3S(=O)(=O)N([C@@H](C)CO)C[C@@H]2C)c1,98*,·,8,-86*,102*,107*,45*,20
O=S(=O)(Cc1ccccc1)N1CCCCN2[C@H](CO)[C@H](c3ccc(-c4ccccc4)cc3)[C@H]2C1,106*,·,-1,-42,98*,63,54*,104*
O=C(Nc1ccccc1Cl)N1C[C@H]2[C@@H](c3ccccc31)[C@@H](CO)N2Cc1ccccc1,73,·,-1,2,·,·,·,·
SMILES,T cruzi growth-1,IDH1 mut inh,GASC1 inh,Pf Dd2 inh,T cruzi growth-2,T cruzi growth-3,3T3 cytotox,3T3 cytotox 2
O=S(=O)(Nc1ncccn1)c1ccc(NC(=S)N2CCN(c3ncccn3)CC2)cc1,·,0,·,·,·,·,·,·
C[C@H]1CCCCO[C@@H](CN(C)C(=O)Nc2ccc(C(F)(F)F)cc2)[C@@H](C)CN([C@@H](C)CO)C(=O)c2cc(NS(C)(=O)=O)ccc2O1,109*,0,1,-41,107*,35,24,0
C[C@@H]1CN([C@H](C)CO)S(=O)(=O)c2ccc(-c3ccc(F)cc3)cc2O[C@H]1CN(C)C(=O)C1CCCCC1,53,·,-2,-73,·,·,·,·
Cc1ccc(S(=O)(=O)Nc2ccc3c(c2)C(=O)N([C@H](C)CO)C[C@@H](C)[C@H](CN(C)C(=O)Cc2ccccc2)OCCCC[C@@H](C)O3)cc1,97*,-4,0,-32,108*,63,1,-15
C[C@@H]1CCCCO[C@@H](CN(C)C(=O)Nc2ccccc2)[C@H](C)CN([C@H](C)CO)C(=O)c2cc(NC(=O)Nc3ccccc3)ccc2O1,99*,-1,-3,-50,108*,60,2,3
Cc1ccc2nc(-c3ccc(NC(=O)CSc4nncn4C)cc3)sc2c1,·,0,·,·,·,·,·,·
C[C@H]1CN([C@@H](C)CO)S(=O)(=O)c2ccc(C#Cc3ccc(F)cc3)cc2O[C@@H]1CN(C)S(C)(=O)=O,122*,-2,-2,-10,102*,65,?,87*
COc1cc([N+](=O)[O-])ccc1NC(=O)COc1ccc2ccccc2c1,·,0,·,·,·,·,·,·
COc1ccccc1NC(=O)N1CCCCN2[C@H](C1)[C@H](c1ccc(C#CC3CC3)cc1)[C@@H]2CO,100*,·,·,-80,105*,56,21,30*
CCCN1C[C@@H](C)[C@H](OC)CN(C)C(=O)c2cc(NS(=O)(=O)c3ccccc3)ccc2OC[C@H]1C,91*,0,1,-66,98*,41,2,-5
COc1cccc(-c2ccc([C@@H]3[C@H]4CN(C(=O)NC(C)C)CCCCN4[C@H]3CO)cc2)c1,75,·,0,33,·,·,·,·
C[C@H](CO)N1C[C@H](C)[C@@H](CN(C)C(=O)Nc2ccc3c(c2)OCO3)Oc2cc(C#Cc3cccnc3)ccc2S1(=O)=O,93,·,-2,-47,·,·,·,·

# High-throughput results from PubChem.
